Laboratory results from ChEMBL document CHEMBL1124216, “A novel class of potential central nervous system agents. 3-Phenyl-2-(1-piperazinyl)-5H-1-benzazepines” (1988).

How the values were obtained:
Format in all cases: functional
Mus musculus [1] = assay: Antimaximal electroshock seizure (MES) activity in mice after peroral administration of 10 mg/kg of compound; 0/5; details: route oral
Mus musculus [2] = assay: Antimaximal electroshock seizure (MES) activity in mice after peroral administration of 100 mg/kg of compound; 5/5; details: route oral
Mus musculus [3] = assay: Antiexploratory activity (EXPL) of mice determined by an antimex activity meter,100 mg/kg of dose was administered perorally; No inhibition
Mus musculus [4] = assay: Antitremorine activity(TRM) of mice after peroral administration of 100 mg/kg of compound; Moderate inhibition (51-71%); details: route oral
Mus musculus [5] = assay: Antireserpine activity (RES) of mice after peroral administration of 100 mg/kg of compound; No inhibition; details: route oral
Mus musculus [6] = assay: Antireserpine activity (RES) of mice after peroral administration of 50 mg/kg of compound; Slight inhibition (31-50%); details: route oral
Mus musculus [7] = assay: Antiexploratory activity (EXPL) of mice determined by an antimex activity meter, 50 mg/kg of dose was administered perorally; Slight inhibition (31-50%); details: route oral
Mus musculus [8] = assay: Antimaximal electroshock seizure (MES) activity in mice after peroral administration of 100 mg/kg of compound; 0/5; details: route oral
Mus musculus [9] = assay: Antitremorine activity(TRM) of mice after peroral administration of 100 mg/kg of compound; Slight inhibition (31-50%); details: route oral
Mus musculus [10] = assay: Antiexploratory activity (EXPL) of mice determined by an antimex activity meter, 50 mg/kg of dose was administered perorally; No inhibition; details: route oral
Mus musculus [11] = assay: Antireserpine activity (RES) of mice after peroral administration of 50 mg/kg of compound; No inhibition; details: route oral
Mus musculus [12] = assay: Antireserpine activity (RES) of mice after peroral administration of 100 mg/kg of compound; Slight inhibition (31-50%); details: route oral
Mus musculus [13] = assay: Antitremorine activity(TRM) of mice after peroral administration of 100 mg/kg of compound; No inhibition; details: route oral
Mus musculus [14] = assay: Antiexploratory activity (EXPL) of mice determined by an antimex activity meter, 100 mg/kg of dose was administered perorally; Slight inhibition (31-50%); details: route oral
Mus musculus [15] = assay: Antiexploratory activity (EXPL) of mice determined by an antimex activity meter, 100 mg/kg of dose was administered perorally; No inhibition; details: route oral
Mus musculus [16] = assay: Antitremorine activity(TRM) of mice after peroral administration of 100 mg/kg of compound; details: route oral
Canis familiaris = assay: Inhibition of apomorphine induced emesis in dogs at 1 mg/kg of dose.; details: Canis lupus familiaris
How it was run: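 Beagle dogs (10-15 kg), groups of three, given compound po in a gelatin capsule; 2 h later apomorphine hydrochloride 0.3 mg/kg sc. Vomiting counted for 1 h; mean inhibition as percent of control. ED50 is the dose giving 50% inhibition of emesis, by Litchfield-Wilcoxon.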

Mus musculus [17] = assay: 3,4 -Dihydroxy phenylacetic acid (DOPAC) levels in mouse brain at 10 mg/kg dose.
How it was run: (§1)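 Male Std-ddY mice, 20-25 g, dosed orally with compound in 0.5% aqueous tragacanth. DOPAC was measured fluorometrically after purification by column chromatography on Sephadex G-10 and QAE-Sephadex. Brains from five mice per compound were pooled for each determination.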

Mus musculus [18] = assay: 3,4 -Dihydroxy phenylacetic acid (DOPAC) levels in mouse brain at 50 mg/kg dose.; how it was run: as §1
Mus musculus [19] = assay: The homovanillic acid (HVA) levels in mouse brain at 10 mg/kg of dose.
How it was run: (§2)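 Mice dosed orally in 0.5% aqueous tragacanth; brains of five mice per compound pooled. Homovanillic acid measured in brain extracts and reported as brain level.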

Mus musculus [20] = assay: The homovanillic acid (HVA) levels in mouse brain at 50 mg/kg of dose.; how it was run: as §2
Mus musculus [21] = assay: Exploratory activity of mice determined by an antimex activity meter, 10 mg/kg of dose was administered perorally; details: route oral
Mus musculus [22] = assay: Exploratory activity of mice determined by an antimex activity meter, 50 mg/kg of dose was administered perorally; details: Mus musculus, po
How it was run: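 Male Std-ddY mice (20-25 g), five per dose; compound in 0.5% aqueous tragacanth given orally. Two hours later each mouse placed in an Animex activity meter cage and locomotor activity counted for 3 min. Mean suppression expressed as percent inhibition of control; ED50 by Litchfield-Wilcoxon.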

Mus musculus [23] = assay: Antiexploratory activity (EXPL) of mice determined by an antimex activity meter, 50 mg/kg of dose was administered perorally; Moderate inhibition (51-71%); details: route oral
Mus musculus [24] = assay: Antiexploratory activity (EXPL) of mice determined by an antimex activity meter, 10 mg/kg of dose was administered perorally; No inhibition; details: route oral
Mus musculus [25] = assay: Antitremorine activity(TRM) of mice after peroral administration of 50 mg/kg of compound; No inhibition; details: route oral
Mus musculus [26] = assay: Antipentylene tetrazole activity was determined in mice when administered perorally; details: po
How it was run: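 Groups of five male Std-ddY mice received compound orally in 0.5% tragacanth, then pentylenetetrazole 175 mg/kg ip. Blockade of the tonic extensor component scored as anticonvulsant. ED50 was the dose protecting 50% of animals (Litchfield-Wilcoxon).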

Mus musculus [27] = assay: Antimaximal electroshock seizure activity was determined in mice when administered perorally; details: po

`CCc1ccc2c(c1)CC=C(c1ccccc1)C(N1CCN(C(C)C)CC1)=N2.O=C(O)/C=C/C(=O)O` showed an Activity (Mus musculus [1]) of 0, an Activity (Mus musculus [2]) of 5 and an Inhibition (Mus musculus [3]) of under 30%. The inhibition in vivo at 100 mg/kg (Mus musculus [4]) was 51% and the inhibition in vivo at 100 mg/kg (Mus musculus [5]) was under 30%.
With `Fc1ccc(C2=CCc3ccccc3N=C2N2CCNCC2)cc1` the inhibition in vivo at 50 mg/kg (Mus musculus [6]) was 31% and the inhibition in vivo at 50 mg/kg (Mus musculus [7]) was 31%.
With `CCCN1CCN(C2=Nc3ccc(CC)cc3CC=C2c2ccccc2)CC1.O=C(O)/C=C/C(=O)O` the Activity (Mus musculus [8]) was 0, the Inhibition (Mus musculus [3]) was under 30% and the inhibition in vivo at 100 mg/kg (Mus musculus [9]) was 31%. It also gave an inhibition in vivo at 100 mg/kg (Mus musculus [5]) of under 30%.
In the case of `COc1ccc(C2=CCc3ccccc3N=C2N2CCN(C)CC2)cc1`, the inhibition in vivo at 50 mg/kg (Mus musculus [6]) is reported as 31% and the inhibition in vivo at 50 mg/kg (Mus musculus [10]) is reported as under 30%.
In the case of `OCCN1CCN(C2=Nc3ccccc3CC=C2c2ccc(O)cc2)CC1`, the inhibition in vivo at 50 mg/kg (Mus musculus [11]) is reported as under 30% and the inhibition in vivo at 50 mg/kg (Mus musculus [10]) is reported as under 30%.
`O=C(CCCN1CCN(C2=Nc3ccccc3CC=C2c2ccc(Cl)cc2)CC1)c1ccc(F)cc1` showed an inhibition in vivo at 50 mg/kg (Mus musculus [11]) of under 30% and an inhibition in vivo at 50 mg/kg (Mus musculus [7]) of 31%.
`Clc1ccc2c(c1)N=C(N1CCNCC1)C(c1ccccc1)=CC2.O=C(O)/C=C/C(=O)O` was tested, and the Activity (Mus musculus [8]) was 0, the inhibition in vivo at 100 mg/kg (Mus musculus [12]) was 31% and the inhibition in vivo at 100 mg/kg (Mus musculus [13]) was under 30%. It also gave an inhibition in vivo at 100 mg/kg (Mus musculus [14]) of 31%.
`C#CCN1CCN(C2=Nc3ccc(Br)cc3CC=C2c2ccccc2)CC1` showed an Activity (Mus musculus [8]) of 0, an inhibition in vivo at 100 mg/kg (Mus musculus [15]) of under 30% and an inhibition in vivo at 100 mg/kg (Mus musculus [16]) of under 30%. The inhibition in vivo at 100 mg/kg (Mus musculus [5]) was under 30%.
`OC1(c2ccc(Cl)cc2)CCN(C2=Nc3ccccc3CC=C2c2ccccc2)CC1` showed an Activity (Mus musculus [8]) of 0, an inhibition in vivo at 100 mg/kg (Mus musculus [13]) of under 30% and an inhibition in vivo at 100 mg/kg (Mus musculus [14]) of 31%. For the same molecule, the inhibition in vivo at 100 mg/kg (Mus musculus [5]) was under 30%.
`CCCN1CCN(C2=Nc3ccccc3CC=C2c2ccc(F)cc2)CC1.O=C(O)/C=C/C(=O)O` showed an inhibition in vivo at 1 mg/kg (Canis familiaris) of 100%, a Control (Mus musculus [17]) of 166% and a Control (Mus musculus [18]) of 317%. It also gave a Control (Mus musculus [19]) of 328%, a Control (Mus musculus [20]) of 557% and an inhibition in vivo at 10 mg/kg (Mus musculus [21]) of 18.5%. It also gave an inhibition in vivo at 50 mg/kg (Mus musculus [22]) of 61.4%, an inhibition in vivo at 50 mg/kg (Mus musculus [23]) of 51% and an inhibition in vivo at 10 mg/kg (Mus musculus [24]) of under 30%.
`CCCCN1CCN(C2=Nc3ccc(CC)cc3CC=C2c2ccccc2)CC1.O=C(O)/C=C/C(=O)O` gave an Activity (Mus musculus [8]) of 0, an Inhibition (Mus musculus [3]) of under 30% and an inhibition in vivo at 100 mg/kg (Mus musculus [9]) of 31%. The inhibition in vivo at 100 mg/kg (Mus musculus [5]) was under 30%.
For `Clc1ccc(C2=CCc3ccccc3N=C2N2CCN(Cc3ccccc3)CC2)cc1`, the inhibition in vivo at 50 mg/kg (Mus musculus [6]) was 31% and the inhibition in vivo at 50 mg/kg (Mus musculus [10]) was under 30%.
With `Clc1ccc(C2=CCc3ccccc3N=C2N2CCCCC2)cc1` the Activity (Mus musculus [8]) was 0, the inhibition in vivo at 50 mg/kg (Mus musculus [10]) was under 30% and the inhibition in vivo at 50 mg/kg (Mus musculus [25]) was under 30%. For the same molecule, the inhibition in vivo at 100 mg/kg (Mus musculus [5]) was under 30%.
In the case of `CN1CCN(C2=Nc3ccccc3CC=C2c2ccc(C(F)(F)F)cc2)CC1`, the inhibition in vivo at 50 mg/kg (Mus musculus [11]) is reported as under 30% and the inhibition in vivo at 50 mg/kg (Mus musculus [10]) is reported as under 30%.
`Cl.OC1CCN(C2=Nc3ccccc3CC=C2c2ccc(F)cc2)CC1` showed an Activity (Mus musculus [8]) of 0, an inhibition in vivo at 50 mg/kg (Mus musculus [10]) of under 30% and an inhibition in vivo at 50 mg/kg (Mus musculus [25]) of under 30%. The inhibition in vivo at 100 mg/kg (Mus musculus [5]) was under 30%.
Work on `CN1CCN(C2=Nc3ccc(F)cc3CC=C2c2ccccc2)CC1.Cl.Cl` yielded an Activity (Mus musculus [8]) of 0, an ED50 (Mus musculus [26]) of over 200 mg/kg and an ED50 (Mus musculus [27]) of over 500 mg/kg. For the same molecule, the inhibition in vivo at 100 mg/kg (Mus musculus [13]) was under 30%, the inhibition in vivo at 100 mg/kg (Mus musculus [14]) was 31% and the inhibition in vivo at 100 mg/kg (Mus musculus [5]) was under 30%.
